According to ChEMBL document CHEMBL5712087, “Targeting bromodomain-containing protein 4 (BRD4) inhibits MYC expression in colorectal cancer cells” (Neoplasia, 2019):
Activity calls are given as the source filed them. No cut-off for these calls is given here.

Key:
LS174T [1] = assay: Inhibition of colony formation in human LS174T cells at 5 to 10 uM by crystal violet staining analysis; format: functional, cell-based; details: dose 5-10 µM
How it was run: (§1)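 Cells (1-2x10^3) were plated in six-well plates and, after 48 h, exposed to the PROTAC at the stated concentrations for 3–5 days. Plates were then methanol-fixed and stained with crystal violet. Culture was at 37 °C, 5% CO2, with 10% FCS. Media were RPMI 1640 (Caco2, COLO320, DLD1, LS174t), McCoy's (HCT116, HT29) or DMEM/HamsF12 (SW480). Experiments were done ≥3 times.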

[2] = target: T1, Protein cereblon/Bromodomain-containing protein 4 (Homo sapiens) (UniProt O60885+Q96SW2); assay: PROTAC activity at BRD4/Cereblon in human LS174T-dbet1 resistant cells assessed as MYC protein expression at 500 to 1000 nM for 24 hrs by Western blot analysis; format: cell-based; details: dose 500-1000 nM
[3] = target: T1, Protein cereblon/Bromodomain-containing protein 4 (Homo sapiens); assay: PROTAC activity at BRD4/Cereblon in human LS174T cells assessed as BRD4 mRNA level at 500 to 1000 nM for 24 hrs by RT-qPCR analysis; format: cell-based; details: dose 500-1000 nM
How it was run: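 Total RNA from 10^6 cells after 24 h treatment, Trizol-extracted and integrity-checked. 0.7 µg reverse transcribed, then SYBR-type qPCR: 95 °C 5 min, 40 cycles of 95 °C 15 s/60 °C 60 s. Melting curves checked. MYC or BRD4 normalised to PPIA and ACTB by ΔΔCq. At least three experiments; means ± SD.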

HCT-116 [4] = assay: Inhibition of colony formation in human HCT-116 p53-/- cells at 5 to 10 uM by crystal violet staining analysis; format: functional, cell-based; details: dose 5-10 µM; how it was run: as §1
[5] = target: T1, Protein cereblon/Bromodomain-containing protein 4 (Homo sapiens); assay: PROTAC activity at BRD4/Cereblon in human Caco-2 cells assessed as decrease in MYC protein expression at 5 to 10 uM for 24 hrs by Western blot analysis; format: cell-based; details: dose 5-10 µM
How it was run: (§2)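 Eight CRC lines exposed 24 h to PROTAC at 5 or 10 µM (stocks 2 mM in DMSO, diluted in PBS or medium). Lysis in RIPA with protease/phosphatase inhibitors and 2.5 mmol/l DTT; 15 µg protein on 10% SDS-PAGE, semi-dry transfer to nitrocellulose. Anti-BRD4 or anti-MYC at 1:1,000 overnight at 4 °C; GAPDH or β-actin loading control; chemiluminescence.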

Caco-2 = assay: Inhibition of colony formation in human Caco-2 cells at 5 to 10 uM by crystal violet staining analysis; format: functional, cell-based; details: dose 5-10 µM; how it was run: as §1
[6] = target: T1, Protein cereblon/Bromodomain-containing protein 4 (Homo sapiens); assay: PROTAC activity at BRD4/Cereblon in human LS174T cells assessed as BRD4 protein expression at 500 nM for 2 hrs and measured 22 hrs after washout by Western blot analysis; format: cell-based
How it was run: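 LS174t cells exposed 2 h to PROTAC; for washout, medium replaced and cells collected 22 h later. BRD4 by immunoblot (15 µg lysate, 10% SDS-PAGE, anti-BRD4 1:1,000 overnight at 4 °C, GAPDH/β-actin control).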

HCT-116 [7] = assay: Inhibition of colony formation in human HCT-116 p53+/+ cells at 5 to 10 uM by crystal violet staining analysis; format: functional, cell-based; details: dose 5-10 µM; how it was run: as §1
[8] = target: T1, Protein cereblon/Bromodomain-containing protein 4 (Homo sapiens); assay: PROTAC activity at BRD4/Cereblon in human LS174T cells assessed as BRD4 protein degradation at 100 to 500 nM pretreated with proteasome inhibitor MG132 for 4 hrs by Western blot analysis; format: cell-based; details: dose 100-500 nM
How it was run: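 LS174t cells pre-incubated 4 h with proteasome inhibitor MG132 (10 mM DMSO stock) before PROTAC exposure. BRD4 read by immunoblot: 15 µg lysate, 10% SDS-PAGE, anti-BRD4 1:1,000 overnight at 4 °C, GAPDH/β-actin loading control.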

COLO 320 = assay: Inhibition of colony formation in human COLO 320 cells at 5 to 10 uM by crystal violet staining analysis; format: functional, cell-based; details: dose 5-10 µM; how it was run: as §1
[9] = target: T1, Protein cereblon/Bromodomain-containing protein 4 (Homo sapiens); assay: PROTAC activity at BRD4/Cereblon in human HT-29 cells assessed as decrease in MYC protein expression at 5 to 10 uM for 24 hrs by Western blot analysis; format: cell-based; details: dose 5-10 µM; how it was run: as §2
SW480 = assay: Inhibition of colony formation in human SW480 cells at 5 to 10 uM by crystal violet staining analysis; format: functional, cell-based; details: dose 5-10 µM; how it was run: as §1
LS174T [10] = assay: Inhibition of colony formation in human LS174T cells for 3 days by crystal violet staining analysis; format: functional, cell-based; details: time 3.0 day; how it was run: as §1
HT-29 = assay: Inhibition of colony formation in human HT-29 cells at 5 to 10 uM by crystal violet staining analysis; format: functional, cell-based; details: dose 5-10 µM; how it was run: as §1
[11] = target: T1, Protein cereblon/Bromodomain-containing protein 4 (Homo sapiens); assay: PROTAC activity at BRD4/Cereblon in human LS174T cells assessed as complete BRD4 protein degradation at […] for 24 hrs by Western blot analysis; format: cell-based
How it was run: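 Cells treated 24 h across 1 nM–10 µM range (fibroblasts at 500/1000 nM). Immunoblot: RIPA lysate with 2.5 mmol/l DTT, 15 µg per lane on 10% SDS-PAGE, nitrocellulose, 5% milk block 1 h. BRD4 or MYC primary 1:1,000 overnight at 4 °C, HRP secondary 1:10,000 for 60 min; GAPDH/β-actin loading control; ECL detection.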

DLD-1 = assay: Inhibition of colony formation in human DLD-1 cells at 5 to 10 uM by crystal violet staining analysis; format: functional, cell-based; details: dose 5-10 µM; how it was run: as §1
[12] = target: T1, Protein cereblon/Bromodomain-containing protein 4 (Homo sapiens); assay: PROTAC activity at BRD4/Cereblon in human SW480 cells assessed as decrease in MYC protein expression at 5 to 10 uM for 24 hrs by Western blot analysis; format: cell-based; details: dose 5-10 µM; how it was run: as §2
[13] = target: T2, von Hippel-Lindau disease tumor suppressor/Bromodomain-containing protein 4 (Homo sapiens) (UniProt O60885+P40337); assay: PROTAC activity at BRD4/VHL E3 ligase in human LS174T cells assessed as decrease in BRD4 protein degradation at 5 to 10 uM for 24 hrs by Western blot analysis; format: cell-based; details: dose 5-10 µM
How it was run: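 Eight CRC lines, including LS174t (RPMI 1640) and SW480 (DMEM/HamsF12), all with 10% FCS, were treated with PROTAC at 5 and 10 µM. BRD4 and MYC proteins were detected by immunoblot (RIPA lysate, 15 µg, 10% gel, primary 1:1,000 overnight at 4 °C), with GAPDH/β-actin as loading control.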

[14] = target: T2, von Hippel-Lindau disease tumor suppressor/Bromodomain-containing protein 4 (Homo sapiens); assay: PROTAC activity at BRD4/VHL E3 ligase in human LS174T cells assessed as decrease in MYC protein expression at […] for 24 hrs by Western blot analysis; format: cell-based
How it was run: (§3)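 LS174t cells (RPMI 1640, 10% FCS) were exposed to 1 nM–10 µM for 24 h. Lysates in RIPA with inhibitors and 2.5 mmol/l DTT; 15 µg protein was run on 10% SDS-PAGE and transferred to nitrocellulose. BRD4 or MYC primary antibodies were used at 1:1,000 overnight at 4 °C, HRP secondary 1:10,000, and GAPDH/β-actin as loading control. Detection was by chemiluminescence.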

[15] = target: T2, von Hippel-Lindau disease tumor suppressor/Bromodomain-containing protein 4 (Homo sapiens); assay: PROTAC activity at BRD4/VHL E3 ligase in human LS174T cells assessed as complete BRD4 protein degradation at […] for 24 hrs by Western blot analysis; format: cell-based; how it was run: as §3
[16] = target: T2, von Hippel-Lindau disease tumor suppressor/Bromodomain-containing protein 4 (Homo sapiens); assay: PROTAC activity at BRD4/VHL E3 ligase in human HCT116 p53-/- cells assessed as decrease in MYC protein expression at 5 to 10 uM for 24 hrs by Western blot analysis; format: cell-based; details: HCT-116, dose 5-10 µM; how it was run: as §2

T1 sequence (Q96SW2 whole entry, looked up, other chains not shown): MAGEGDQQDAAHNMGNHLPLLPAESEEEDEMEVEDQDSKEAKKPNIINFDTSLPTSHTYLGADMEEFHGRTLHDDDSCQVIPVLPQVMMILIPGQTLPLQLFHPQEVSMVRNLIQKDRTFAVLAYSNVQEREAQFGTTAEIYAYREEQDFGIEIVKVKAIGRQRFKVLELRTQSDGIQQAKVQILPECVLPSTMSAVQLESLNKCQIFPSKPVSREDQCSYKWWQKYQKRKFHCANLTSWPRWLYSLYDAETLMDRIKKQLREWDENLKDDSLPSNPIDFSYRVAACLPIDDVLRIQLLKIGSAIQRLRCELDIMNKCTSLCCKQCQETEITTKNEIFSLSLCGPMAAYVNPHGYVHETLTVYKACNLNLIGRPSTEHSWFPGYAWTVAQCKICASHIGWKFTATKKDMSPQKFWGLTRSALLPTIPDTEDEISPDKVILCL
T2 sequence (P40337 whole entry, looked up, other chains not shown): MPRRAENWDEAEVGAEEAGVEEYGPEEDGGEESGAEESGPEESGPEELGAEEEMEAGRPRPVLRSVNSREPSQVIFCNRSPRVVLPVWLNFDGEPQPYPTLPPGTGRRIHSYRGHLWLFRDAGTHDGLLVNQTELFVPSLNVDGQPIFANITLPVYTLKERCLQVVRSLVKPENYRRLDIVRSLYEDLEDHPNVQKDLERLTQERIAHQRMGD

Compound | inhibition (LS174T [1]) | inhibition (HCT-116 [4]) | inhibition (Caco-2) | inhibition (HCT-116 [7]) | inhibition (COLO 320) | inhibition (SW480) | inhibition (LS174T [10]) | inhibition (HT-29) | inhibition (DLD-1) | further results
Cc1sc2c(c1C)C(c1ccc(Cl)cc1)=N[C@@H](CC(=O)NCCCCNC(=O)COc1cccc3c1C(=O)N(C1CCC(=O)NC1=O)C3=O)c1nnc(C)n1-2 (stereo not given in full) | Active | Active | Active | Active | Active | Active | Dose-Dependent Effect | Active | Active | Activity [2]: inactive; Activity [3]: inactive; Activity [5]: Active; Activity [6]: inactive; Activity [8]: inactive; Activity [9]: Active; Activity [11]: Active; Activity [12]: inactive
Cc1ncsc1-c1ccc(CNC(=O)[C@@H]2C[C@@H](O)CN2C(=O)[C@@H](NC(=O)COCCOCCOCCNC(=O)C[C@@H]2N=C(c3ccc(Cl)cc3)c3c(sc(C)c3C)-n3c(C)nnc32)C(C)(C)C)cc1 | Active | Active | Active | Active | Active | Active | Dose-Dependent Effect | Active | Active | Activity [13]: Active; Activity [14]: Active; Activity [15]: Active; Activity [16]: Active
